This is an account of results in the EternaBench riboswitch data.

The subject of the data set is MS2 coat protein. The data set is described as follows: apparent Kd, MS2 coat protein; higher = weaker binding; RNA-MaP array; FMN 200 µM where present. Put shortly: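 The apparent Kd is the median of filtered binding-curve fits, one per cluster, to green signal normalised to red-channel RNA signal and control-cluster median Fmax. The clusters were on Illumina sequencing chips, and stalled E. coli RNA polymerase had transcribed the designs on them. Titration used SNAP-549-labelled MS2 coat protein from 0.7 or 1.5 nM, doubling to 3 µM, without and then with constant ligand, in 100 mM Tris-HCl pH 7.5, 80 mM KCl, 4 mM MgCl2, BSA, DTT, yeast tRNA and Tween-20.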

[1] abbreviates: designed as: OFF switch for flavin mononucleotide, no ligand.
Setting [2] is: ligand present: flavin mononucleotide, designed as: OFF switch for flavin mononucleotide.
Where [3] appears, read: designed as: ON switch for flavin mononucleotide, no ligand.
Setting [4] is: ligand present: flavin mononucleotide, designed as: ON switch for flavin mononucleotide.

With “UAUUAAUGCAAGGAUAUGCUAUUAAUUUUUUUUGCAGAAGGUGCAACAUGAGGAUCACCCAUGUUUGAGGGUAU”, the “apparent Kd” value turned out to be 66.8 nM under setting [1] and 67.8 nM under setting [2].

“UCUAUGUAGAUUCGUCAAUACAGUUAGGAUAUGAGAUACAUGAGGAUCACCCAUGUGCAUGUGGAUUAGAAGGAACAAUUAACU”: the “apparent Kd” value reads like this: under setting [1], 93.4 nM; under setting [2], 69.8 nM.

Turning to “UGAUAGGACACAGGAUAUACGUCCUAGAGAUACUAGGAAAGUUUCCUCACAUGAGGAUCACCCAUGUAGAAGGGUGUCCUAUCU”, the “apparent Kd” value by setting is: under setting [1], 9.93 nM; under setting [2], 222 nM.

Turning to “GAGGACUGAUAAUAAUGUAGAAAUACAUGAGGAUCACCCAUGUAGGAUAUCGUCAGGAAUACUGACGAGAAGGACAUACAGUCC”, the “apparent Kd” value reads like this: under setting [1], 16 nM; under setting [2], 23.2 nM.

As to “AUCGCUCAGCAGAAGGGACUGACAUGAGGAUCACCCAUGUCUUUUAUGGUCAGGAUAUGUUGCCGAACCACGAAAAGUGGGUGC”, the “apparent Kd” value runs as follows: under setting [3], 25.7 nM; under setting [4], 9.27 nM.

For “AAAAAGGCAGGAUAUACAAAAAAGAGAAGAGAGGAGGAGGGACAUGAGGAUCACCCAUGUAGAAGGGCCAAAAA”, the “apparent Kd” value is, setting by setting: under setting [1], 31.5 nM; under setting [2], 37.4 nM.

Regarding “UUCAAAUUCGUAGGAUAUGUAUAUAAUUUCUACAUGAGGAUCACCCAUGUUACCAUUUUUUAGUGACAGAAGGACGUAAUCUAA”, the “apparent Kd” value by setting is: under setting [3], 211 nM; under setting [4], 47.6 nM.

On to “AAAAAACAUGAGGAUCACCCAUGUCAAAAGACAUGAGGAUAUGUACAGACUUCGGUCUGUACAGAAGGCAUGUCUU”, for which the “apparent Kd” value stood at 25.7 nM under setting [3] and 18.4 nM under setting [4].

On to “AAAUGCAUAAAGGACACAUGAGGAUCACCCAUGUUUCUGUUCAAGGAUAUGAGGUGAAUGAUCCGUCAGAAGGUGAACUUGCUU”, for which the “apparent Kd” value is, setting by setting: under setting [3], 180 nM; under setting [4], 400 nM.

Take “GUCAGCUCGUGAGGAUAUACAACACUGCUACGGCAGUGUAUUAAGAUCACAUGAGGAUCACCCAUGUAGAAGGCACGAGCUGAU”: the “apparent Kd” value is, setting by setting: under setting [1], 14 nM; under setting [2], 242 nM.

Turning to “UGUUACUAGUAAGGAUAUACUUGCGAUAAGCUUGUAGAAGGUACAGUCUUUUGUAUAACACGUUUACAUGAGGAUCACCCAUGU”, the “apparent Kd” value is, setting by setting: under setting [3], 6.94 nM; under setting [4], 6.01 nM.

With “GCGAUUAAGUAGAAGGUACAAUAUAUAUCAUUGUAAGGAUAUACUUACAUGAGGAUCACCCAUGUUAAAGGAUAUAAUAAUCGC”, the “apparent Kd” value is, setting by setting: under setting [3], 9.08 nM; under setting [4], 8.98 nM.

On to “CAAUUUAUGUCAGGAUAUACAAUACAAUGAUUAGUAGAAGGGAUUAAUACAUGAGGAUCACCCAUGUCAUGUGUCAUAAUAACC”, for which the “apparent Kd” value turned out to be 26.1 nM under setting [1] and 20.1 nM under setting [2].

On to “GACUCGCGCACAGGAUAUCCACGGAGCGGACGUGGAGAAGGGUGACAUGAGGAUCACCCAUGUACGUGAGUCUAGAUCACUUCC”, for which the “apparent Kd” value under setting [3] stood at 67.2 nM and the “apparent Kd” value under setting [4] is 25 nM.

For the sequence “GGGUACAUCGGAGGAUAUCGUGUAAAUACAUGAGGAUCACCCAUGUCGAUGGAGACAUCGGAGAUUGAGAAGGCCGAUGUACCG”, the “apparent Kd” value under setting [3] worked out at 123 nM and the “apparent Kd” value under setting [4] was found to be 8.12 nM.

Turning to “AAAAAGAUAGGAUAUACAUGAAAAAAAAAAAAAAAAAAAAGACAUGAGGAUCACCCAUGUAGAAGGGUCAAAAA”, the “apparent Kd” value is, setting by setting: under setting [1], 133 nM; under setting [2], 124 nM.

Regarding “UAAAUCAAGUCAGGAUAUCGUGCGGUUGGUCGUUACAUGAGGAUCACCCAUGUCUUCCGUUAGCUCGAGAAGGGACGUGAGCCC”, the “apparent Kd” value was 40 nM under setting [3] and 11.5 nM under setting [4].

On to “GCGUUGUCAGGAUAUUAUCCGUGGACAAUAGUCAGACACGGUAAGAAGGGACAUGAGGAUCACCCAUGUCCUCA”, for which the “apparent Kd” value runs as follows: under setting [1], 17.6 nM; under setting [2], 27.1 nM.

Regarding “UGGUUGUGUGUCAGGAUAUGGUCUGGUGUUUCGGGCUAGAAGGGACAUGAGGAUCACCCAUGUGGCUGGUGCGC”, the “apparent Kd” value was determined as 149 nM under setting [1] and 186 nM under setting [2].

With “UGUCGGAGCAGAGGAUAUUACAUGAGGAUCACCCAUGUAUGAACCAAUAGUUGGAAACAGCAAUGUAAGAAGGCUGCUCCGACA”, the “apparent Kd” value is, setting by setting: under setting [1], 11.5 nM; under setting [2], 94.6 nM.

Regarding “AGUCGGCGAGGAUAUACAUGAGGAUCACCCAUGUGAGAGAAUAAAGUGAGUUAGACAAGUAGAAGGCGCUGACA”, the “apparent Kd” value is, setting by setting: under setting [1], 47.4 nM; under setting [2], 415 nM.

“GGUCCAAUAUGAGGAUAUAGCAUCGUAUAGAUGCUAGAAGGCGUGUCGGUAGACAUGAGGAUCACCCAUGUAUUACAAUGGACC”: the “apparent Kd” value stood at 114 nM under setting [3] and 32 nM under setting [4].

For the sequence “UUGCGGGAUUGAGGAUAUUGAGUACAUAUGUUUAACAUGAGGAUCACCCAUGUGGGUUGCGGUAUCGAGAAGGUAACUUACUAC”, the “apparent Kd” value stood at 95.8 nM under setting [3] and 104 nM under setting [4].

Take “CGGCGUUGUCGAGAGGAUAUGCGGUGAUGGACAUGAGGAUCACCCAUGUUAGCGAUAGCAUUACGGUAGAAGGCUCUACAGCUGC”: the “apparent Kd” value under setting [3] is 65 nM and the “apparent Kd” value under setting [4] was found to be 17 nM.

Consider “UAUAUAUAGUAAGGAUAUGUAUUAAUUUGAUAAACAGAAGGUACUGACAUGAGGAUCACCCAUGUUUUAGUGUGGGCAUGUAGA”, for which the “apparent Kd” value by setting is: under setting [1], 98.9 nM; under setting [2], 164 nM.

“UUUUUUUUUAGAGGAUAUAUUGUGUGUUAUAUAAUAGAAGGCUAAACAUGACAUGACACAUGAGGAUCACCCAUGUAUGUCCAU”: the “apparent Kd” value runs as follows: under setting [3], 22.7 nM; under setting [4], 18.2 nM.

For “CACCGUUACCUAGGAUAUAGUACAUGAGGAUCACCCAUGUAAUAAAUGAGAAUUUCGGAUGUAUGCUAGAAGGAGGAAAUCGGC”, the “apparent Kd” value worked out at 39 nM under setting [1] and 40.2 nM under setting [2].

As to “ACAAAGUGAGGAUAUGCUAUUAUACAUUAUUGUUAUUAUUUGCAGAAGGCACAUGAGGAUCACCCAUGUAAGAA”, the “apparent Kd” value under setting [1] was 29.8 nM and the “apparent Kd” value under setting [2] was determined as 22.6 nM.

In the case of “UAUUUAAUCAUAGGAUAUAGUGUGUAAUUUGGACUAGAAGGAUGUAACAUGAGGAUCACCCAUGUGGUAAAUGGGAUACAUUCC”, the “apparent Kd” value came out at 125 nM under setting [3] and 132 nM under setting [4].

Consider “UUCUUACAUGAGGAUCACCCAUGUCAGGAUAUCUCCUCACUGCGCUUGCGCAGUGGAUAGAGAAGGGACAGGCU”, for which the “apparent Kd” value by setting is: under setting [1], 56.8 nM; under setting [2], 50.1 nM.

Consider “AGGAACAUGAGGAUCACCCAUGUUAGAGACCUCAUGCGAUGUAGAAGGAUAAUCCGAGAAGAGGUAUAGGAUAUACAUGAGAAA”, for which the “apparent Kd” value worked out at 208 nM under setting [1] and 171 nM under setting [2].

As to “UUGUUAUGUGUAGGAUAUGCAUAUUAUUAUUAUGCAGAAGGACAUGAGGAUCACCCAUGUGUAUUGUUAUUAUAUAUUAUAUAU”, the “apparent Kd” value reads like this: under setting [1], 22.8 nM; under setting [2], 30.5 nM.

With “UUACUCAUGUAAGGAUAUGCAGUCGUUUCGGCUGCAGAAGGUACUAUAAUACAUGAGGAUCACCCAUGUCUUUUUAAUUUUUAC”, the “apparent Kd” value amounted to 112 nM under setting [3] and 41 nM under setting [4].

Take “AUUUUUAAGGUAGGAUAUAGUAUAAUGAUUUAAUUAGAAGGAUCUCACAUGAGGAUCACCCAUGUAAUAGGAUUACCCAUGUAU”: the “apparent Kd” value under setting [1] is 27.8 nM and the “apparent Kd” value under setting [2] was determined as 22.7 nM.

With “ACAUUUAAUACAGGAUAUGUUGGUAUACAAUAGAUUGGUUAUAACACAUCAACAGAAGGGUAGAACAUGAGGAUCACCCAUGUA”, the “apparent Kd” value by setting is: under setting [3], 53.6 nM; under setting [4], 23.3 nM.

In the case of “UAUUUACAUGAGGAUCACCCAUGUCAGGAUAUGCUUCUAUCGUCGAAAGACGAUAGUUGCAGAAGGGACAAUAU”, the “apparent Kd” value stood at 58.6 nM under setting [1] and 106 nM under setting [2].

In the case of “ACCAAUGGAGGAUAUACAUGAGGAUCACCCAUGUAUAACCUACAUAGGUGAAAAUUAUGUAGAAGGCCAUUGGA”, the “apparent Kd” value under setting [1] came out at 14.6 nM and the “apparent Kd” value under setting [2] amounted to 13.4 nM.

With “GAUCCACAUGAGGAUCACCCAUGUGAGGAUAUGAUACUAUGUACUUCGGUACAUAGUAUCAGAAGGCACGGAUC”, the “apparent Kd” value was 27.1 nM under setting [1] and 31.6 nM under setting [2].

In the case of “UGUCGGAGCAGAGGAUAUUACAUGAGGAUCACCCAUGUAUGAACCAAUAGCUGGAAACAGCAAUGUAAGAAGGCGGCUCCGACA”, the “apparent Kd” value was determined as 5.18 nM under setting [1] and 9.07 nM under setting [2].

In the case of “GGACGUCACAUCUACAUGAGGAUCACCCAUGUCUCUUGAUAUGAGGAUAUGUAUACGAAUCGUAUACAGAAGGCAUGGACGUCC”, the “apparent Kd” value was 26.9 nM under setting [3] and 28.8 nM under setting [4].

As for “GUCAGCUCGUGAGGAUAUACAACACUGCUUCGGCAGUGUAUUAAAAUCACAUGAGGAUCACCCAUGUAGAAGGCACGAGCUGAU”, the “apparent Kd” value turned out to be 5.04 nM under setting [1] and 7.7 nM under setting [2].

Turning to “GGGUACAUCGGAGGAUAUCAUGUAAAUACAUGAGGAUCACCCAUGUCGAUGUAGACAUCGGAGAUUGAGAAGGCCGAUGUACCG”, the “apparent Kd” value was 1400 nM under setting [3] and 52 nM under setting [4].

Consider “CCUAAGGAGACAGGAUAUAGCGUGGUGGCCGGGCUCCCACGGCGAGCGGCGCUAGAAGGGUCACUACAUGAGGAUCACCCAUGU”, for which the “apparent Kd” value runs as follows: under setting [3], 11.2 nM; under setting [4], 11.6 nM.

For “GCACUUAGAGAGGUACCGUUACGAACAUGAGGAUCACCCAUGUAGGAUAUGCUAAUAGUAUUGAAGCAGAAGGACACUAAGUGC”, the “apparent Kd” value under setting [1] was determined as 7.21 nM and the “apparent Kd” value under setting [2] was found to be 30.4 nM.

On to “AGAAACUACGAGAAGGACAUGUGGUCCUUCAAUUACAUGAGGAUCACCCAUGUAGGAUAUCGUAGUUUCAGGAUCGUGAGAUCA”, for which the “apparent Kd” value reads like this: under setting [1], 12.7 nM; under setting [2], 3.81 nM.

For the sequence “AAAUAAAGCAGUGUAUUAAGAUCACAUGAGGAUCACCCAUGUAGAAGGCUCGAGCAAAAUGCUCGAGAGGAUAUACAACACUGC”, the “apparent Kd” value runs as follows: under setting [1], 10.2 nM; under setting [2], 195 nM.

As to “CGUGUCGCAUGAGGAUAUGGUCAGCUUUGCUGACCAGAAGGCAUGUCAAUAGACAUGAGGAUCACCCAUGUAGUAAAGACACGA”, the “apparent Kd” value under setting [3] came out at 416 nM and the “apparent Kd” value under setting [4] was determined as 33.9 nM.

Regarding “GUGAAGUGAGGAUAUACGAGAGAGGCUGAACCGGACGAGAAGUAGAAGGCACAUGAGGAUCACCCAUGUACGGG”, the “apparent Kd” value under setting [2] was found to be 236 nM.
